# Source: ChEMBL document CHEMBL1132973, “Design, synthesis, and antimicrobial activity of 6-O-substituted ketolides active against resistant respiratory tract pathogens” (2000)
# Columns and labels:
# Assay type in all cases: functional
# [1] = tested on: Staphylococcus aureus; assay: In vitro antibacterial activity against Staphylococcus aureus strain A 5177.
# Summary of the method: (§1)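 MICs in µg/mL determined by agar dilution per NCCLS recommendations. Panel includes erythromycin-susceptible strains (S. aureus ATCC 6538P, S. pyogenes EES 61, S. pneumoniae ATCC 6303); ermA MLS_B-resistant S. aureus (A 5177 inducible, A 5278 constitutive); ermB strains (S. pyogenes 930, S. pneumoniae 5737); efflux strains (S. pyogenes PIU 2548 mefA, S. pneumoniae 5649 mefE); and β-lactamase-positive ampicillin-resistant H. influenzae DILL.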
# [2] = tested on: Streptococcus pyogenes; assay: In vitro antibacterial activity against Streptococcus pyogenes strain 930.; summary of the method: as §1
# [3] = tested on: Streptococcus pneumoniae; assay: In vitro antibacterial activity against Streptococcus pneumoniae strain ATCC 6303.; summary of the method: as §1
# [4] = tested on: Staphylococcus aureus; assay: In vitro antibacterial activity against Staphylococcus aureus strain ATCC 6538P.; summary of the method: as §1
# [5] = tested on: Streptococcus pyogenes; assay: In vitro antibacterial activity against Streptococcus pyogenes strain PIU 2548.; summary of the method: as §1
# [6] = tested on: Haemophilus influenzae; assay: In vitro antibacterial activity against Haemophilus influenzae strain DILL.; summary of the method: as §1
# [7] = tested on: Streptococcus pneumoniae; assay: In vitro antibacterial activity against Streptococcus pneumoniae strain 5649.; summary of the method: as §1
# [8] = tested on: Streptococcus pneumoniae; assay: In vitro antibacterial activity against Streptococcus pneumoniae strain 5737.; summary of the method: as §1
# [9] = tested on: Streptococcus pyogenes; assay: In vitro antibacterial activity against Streptococcus pyogenes strain EES 61.; summary of the method: as §1
# [10] = tested on: Staphylococcus aureus; assay: In vitro antibacterial activity against Staphylococcus aureus strain A 5278.; summary of the method: as §1
# [11] = tested on: Streptococcus pneumoniae; assay: (§2) In vivo antibacterial activity against Streptococcus pneumoniae strain 6303
# Summary of the method: (§3)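 Rat lung infection. Rats inoculated intratracheally with 0.5 mL bacterial suspension in 5% gastric hog mucin containing log 10⁶-10⁸ cfu. Dosed daily on days 1-3, starting 18 h post-inoculation. Lung bacterial burden measured by serial-dilution plating of lung homogenates on day 4. ED50, the dose giving a 2 log reduction versus vehicle-treated infected controls, was calculated from group means by linear regression.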
# [12] = tested on: Streptococcus pneumoniae; assay: (§4) In vivo antibacterial activity against Streptococcus pneumoniae strain 6396; summary of the method: as §3
# [13] = tested on: Streptococcus pneumoniae; assay: as §2; remark: listed apart in the source
# [14] = tested on: Streptococcus pneumoniae; assay: (§5) In vivo antibacterial activity against Streptococcus pneumoniae strain 5649
# [15] = tested on: Streptococcus pneumoniae; assay: as §5; summary of the method: as §3; remark: listed apart in the source
# [16] = tested on: Staphylococcus aureus; assay: (§6) In vivo antibacterial activity against Staphylococcus aureus strain 10649
# Summary of the method: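 Mice were inoculated intravenously with a 100-fold LD50 of the organism, then dosed by oral gavage at 1 and 5 h post-inoculation across a dose range. Survival was monitored for 7 days. ED50 is the dose giving 50% survival of treated mice over the trial.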
# [17] = tested on: Streptococcus pneumoniae; assay: as §4; remark: listed apart in the source
# [18] = tested on: Staphylococcus aureus; assay: as §6; remark: listed apart in the source
# [19] = tested on: Streptococcus pyogenes; assay: In vivo antibacterial activity against Streptococcus pyogenes strain C203
# [20] = tested on: Staphylococcus aureus; assay: In vitro antibacterial activity against Staphylococcus aureus strain ATCC 6538P; summary of the method: as §1
MIC [1] [µg/mL],MIC [2] [µg/mL],MIC [3] [µg/mL],MIC [4] [µg/mL],MIC [5] [µg/mL],MIC [6] [µg/mL],MIC [7] [µg/mL],MIC [8] [µg/mL],MIC [9] [µg/mL],MIC [10] [µg/mL],Structure (SMILES),also measured
0.2,100,0.03,0.2,0.1,16,0.25,16,0.2,> 100,CC[C@H]1OC(=O)[C@H](C)C(=O)[C@H](C)[C@@H](O[C@@H]2O[C@H](C)C[C@H](N(C)C)[C@H]2O)[C@@](C)(OC/C=C/c2cnc3ccccc3c2)C[C@@H](C)C(=O)[C@H](C)[C@@H](O)[C@]1(C)O,
,,,,,,,,,,CC[C@H]1OC(=O)[C@H](C)[C@@H](O[C@H]2C[C@@](C)(OC)[C@@H](O)[C@H](C)O2)[C@H](C)[C@@H](O[C@@H]2O[C@H](C)C[C@H](N(C)C)[C@H]2O)[C@](C)(O)C[C@@H](C)CN(C)[C@H](C)[C@@H](O)[C@]1(C)O [AZITHROMYCIN],"ED50 [19]: 6.1 mg/kg; MIC [19]: 0.06 µg/mL; MIC ([19]; Streptococcus pyogenes, read-out: MIC): 0.06 µg/mL; ED50 [12]: > 100 mg/kg; MIC [13]: 0.12 µg/mL; MIC [14]: 16 µg/mL; ED50 [15]: 78.7 mg/kg; ED50 [16]: 24.8 mg/kg; MIC [17]: > 128 µg/mL; MIC [18]: 0.78 µg/mL"
1.56,> 64,0.5,0.78,2,64,0.25,> 64,0.25,> 100,C=CCO[C@@]1(C)C[C@@H](C)C(=O)[C@H](C)[C@H]2NC(=O)O[C@]2(C)[C@@H](CC)OC(=O)[C@H](C)C(=O)[C@H](C)[C@H]1O[C@@H]1O[C@H](C)C[C@H](N(C)C)[C@H]1O,
0.1,64,0.03,0.1,0.25,4,0.25,64,0.03,> 100,CC[C@H]1OC(=O)[C@H](C)C(=O)[C@H](C)[C@@H](O[C@@H]2O[C@H](C)C[C@H](N(C)C)[C@H]2O)[C@](C)(OC/C=C/c2ccccc2)C[C@@H](C)C(=O)[C@H](C)[C@H]2NC(=O)O[C@@]21C,
50,> 128,4,,32,> 128,8,> 128,,> 100,C=CCO[C@@]1(C)C[C@@H](C)C(=O)[C@H](C)[C@@H](O)[C@](C)(O)[C@@H](CC)OC(=O)[C@H](C)C(=O)[C@H](C)[C@H]1O[C@@H]1O[C@H](C)C[C@H](N(C)C)[C@H]1O,MIC [20]: 12.5 µg/mL
1.56,64,0.25,1.56,2,128,2,64,0.25,> 100,CC[C@H]1OC(=O)[C@H](C)C(=O)[C@H](C)[C@@H](O[C@@H]2O[C@H](C)C[C@H](N(C)C)[C@H]2O)[C@](C)(OC/C=C/c2ccccc2)C[C@@H](C)C(=O)[C@H](C)[C@@H](O)[C@]1(C)O,

Structure (SMILES),MIC [1] [µg/mL],MIC [2] [µg/mL],MIC [3] [µg/mL],MIC [4] [µg/mL],MIC [5] [µg/mL],MIC [6] [µg/mL],MIC [7] [µg/mL],MIC [8] [µg/mL],MIC [9] [µg/mL],MIC [10] [µg/mL],also measured
CC[C@H]1OC(=O)[C@H](C)C(=O)[C@H](C)[C@@H](O[C@@H]2O[C@H](C)C[C@H](N(C)C)[C@H]2O)[C@](C)(OCC=Cc2cnc3ccccc3c2)C[C@@H](C)C(=O)[C@H](C)[C@H]2NC(=O)O[C@@]21C [CETHROMYCIN],0.05,1,0.004,0.05,0.125,2,0.25,0.25,0.004,> 100,
CC[C@H]1OC(=O)[C@H](C)[C@@H](O[C@H]2C[C@@](C)(OC)[C@@H](O)[C@H](C)O2)[C@H](C)[C@@H](O[C@@H]2O[C@H](C)C[C@H](N(C)C)[C@H]2O)[C@](C)(O)C[C@@H](C)C(=O)[C@H](C)[C@@H](O)[C@]1(C)O [ERYTHROMYCIN],6.2,> 128,0.06,,32,8,16,> 128,0.06,> 100,
CC[C@H]1OC(=O)[C@H](C)C(=O)[C@H](C)[C@@H](O[C@@H]2O[C@H](C)C[C@H](N(C)C)[C@H]2O)[C@](C)(OC)C[C@@H](C)C(=O)[C@H](C)[C@H]2N(CCCCn3cnc(-c4cccnc4)c3)C(=O)O[C@]12C [TELITHROMYCIN],,8,0.004,,2,,,8,0.004,> 100,ED50 [11]: 34.1 mg/kg; ED50 [12]: 26.7 mg/kg; MIC [13]: 0.004 µg/mL; MIC [14]: 0.5 µg/mL; ED50 [15]: 25.8 mg/kg; ED50 [16]: 12.5 mg/kg; MIC [17]: 0.125 µg/mL; MIC [18]: 0.1 µg/mL
